Screens (PubChem)
Rev-RRE block: HIV-1 Rev-RRE binding inhibitors, primary screen, biochemical, FRET, protein-RNA interaction | P05866 | Rev peptide-RRE RNA binding | inhibition, % at 8 µM | 97,000 compounds, 0.79% hits;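 active = inhibition above the screen-wide mean plus 3 SD, cut at about 35% in these data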
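Test system – labelled RRE RNA duplex and labelled Rev peptide · Reagent – labelled Rev peptide · Doses – one concentration, 8 µM nominal · Incubation – 5 + 15 min at 25 °C · Signal – FRET fluorescence readout · Read-out basis – % inhibition of FRET ratio versus controls · Control set – DMSO wells as 0% and neomycin B wells as 100% inhibition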
Phagocyt inh: inhibitors of macrophage phagocytosis, primary screen, imaging, J774A.1 cells, IgG beads. J774A.1 macrophage IgG-bead phagocytosis. inhibition, % at 5 µM. 110,000 compounds, 0.07% hits;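 active = inhibition above the mean of the plate negative controls plus 5 SD, cut at about 13% in these data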;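 note: phagocytic index as fraction of beads internalized from green versus red external bead signal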
hDAT+cocaine: changed hDAT dopamine uptake under cocaine IC80, either direction, primary screen, cocaine antagonist project, cell-based, LLC-PK1 hDAT, [14C]-dopamine uptake, MLSMR; Sodium-dependent dopamine transporter (Homo sapiens), Q01959; LLC-PK1 hDAT cells, [14C]-dopamine uptake with cocaine IC80; actives deviate in either direction; B-score at 10 µM; 110,000 compounds, 1.3% hits; AID 449768, 2010;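 active = Z score or B-score, a plate-position-corrected score, falls beyond the plate's 99.7% confidence bounds, in either direction; inactive = both scores lie inside the 99.7% bounds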
Measles CPE: compounds protecting cells from measles virus cytopathic effect, primary screen, measles RdRp inhibitor project, single point, MLSMR library, absorbance | Measles virus-infected cells, CPE protection | protection (pct of control), % at 4 µM | 140,000 compounds, 1.5% hits; in the data active = protection mostly above about 24%, no sharp cut-off; inactive = mostly below about 26%
Cav32 inh: Cav3.2 calcium influx blockers – cell-based, Fluo-4 calcium fluorescence, FDSS, MLSMR library, primary screen; Voltage-dependent T-type calcium channel subunit alpha-1H (Homo sapiens), O95180; Cav3.2-expressing cells; active compounds read low; AID 449739, 2010; 100,000 compounds, 4% hits; B-score at 10 µM;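 active = single-dose well whose peak fluorescence ratio is a statistical outlier from its plate by either plate-standardised score or position-corrected B-score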
Pyk2 oligo antag: antagonists of Pyk2 self-association, primary screen, Q293 cells, FERM NanoBiT luminescence, HTS. Protein-tyrosine kinase 2-beta (Homo sapiens), Q14289. active compounds read low. z-score (the deposit names both 25 µM and 10 µM). 99,000 compounds, 0.83% hits. AID 1347419, 2020;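 active = Z-score of -3 or lower, scaled per plate to the spread of control and sample wells; inactive = z-score above -3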;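 note: negative z-score means lost luminescence so less FERM oligomerization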
Numbers stand for hits; i = inactive; nt = no result given; + = active, no number; [ ] = remark or other dose. An excerpt weighted towards active compounds, which were near 5.9% of everything screened.

SMILES	Rev-RRE block	Phagocyt inh	hDAT+cocaine	Measles CPE	Cav32 inh	Pyk2 oligo antag
COc1ccc(-c2[nH]ncc2/C=C(/C#N)C(=O)NC2CCCCCC2)cc1	i	i	2.8	i	i	i
CC1CN(c2oc(COc3ccc(Cl)cc3Cl)nc2C#N)CC(C)O1 (stereo not given)	i	nt	i	i	-4.7	i
O=C(CCCn1nnc(-c2cccnc2)n1)c1ccc(F)cc1	nt	i	i	i	i	i
CCCCCCCCCCCCCCCC[n+]1cccc2ccccc21	nt	i	nt	i	nt	nt
Cn1c(SCC(=O)N2CCCc3ccccc32)nnc1-c1c[nH]c2ccccc12	i	i	3.6	i	i	i
Cc1nc2ncnn2c(C)c1CCC(=O)NCCc1ccccc1	i	i	i	100	i	i
CCCCCCCCC[n+]1cccc2c3ccccc3ccc21	i	i	3.2	29	i	i
Cc1cc2n(n1)C(c1ccc(N(C)C)cc1)Nc1ccccc1-2 (stereo not given)	i	i	i	i	-7.2	i
Fc1cccc(NC(=S)NCCN2CCOCC2)c1	nt	i	nt	i	nt	nt
CC1=NN(/C(=N\c2nnc(C)s2)Nc2ccc(C(C)(C)C)cc2)[C@H](c2ccc(C)cc2)S1	i	nt	i	i	-5.65	i
CCC(=O)NCCCOc1ccccc1	i	i	i	i	i	i
O=C(CCCc1ccccc1)N1CCc2ccccc21	i	i	i	i	i	i
CCOC(=O)c1c(N)sc(C(O)(C(F)(F)F)C(F)(F)F)c1-c1ccc(OC)cc1OC	i	i	i	i	-4.9	i
CC(C)C(NC(=O)CSc1ccc(Cl)cc1)C(C)C	i	i	i	i	i	i
Cc1nn(C(C)(C)C)c(OC(=O)c2ccc3c(c2)OCO3)c1Sc1ccccc1	i	i	i	i	-4.9	i
CCCN1C(=O)/C(=C/c2ccc(N3CCCC3)c(C)c2)NC1=S	139[fluorescence artefact?]	nt	i	i	-7.1	i
COc1ccc(CCn2c(N)c(S(=O)(=O)c3cccs3)c3nc4ccccc4nc32)cc1OC	i	nt	i	i	i	i
Oc1c(C(Nc2ccccn2)c2ccccn2)ccc2cccnc12 (stereo not given)	nt	i	nt	nt	nt	i
COc1ccc(S(=O)(=O)N2CCN(c3ccc(C)cc3C)CC2)cc1OC	i	i	i	i	-6	nt
Cc1cc(C)nc(N/N=C/C(Cl)=C/c2ccccc2)n1	i	i	i	i	i	i
Cc1ccccc1CSCC(=O)NCc1ccco1	nt	i	nt	i	nt	nt
N#Cc1ccc(C23CC4(C2)[C@H](CN(Cc2ccc(C(F)(F)F)cc2)[C@@H]4c2ccccc2)C3c2ccc(Cl)nc2)cc1 (stereo not given in full)	nt	nt	i	nt	i	nt
Cc1ccc(C(=O)CSc2nnc(CNc3nc(-c4ccccc4)cs3)n2C)cc1	i	i	i	i	-4.55	i
Cc1ccc(-c2nnn(CCC(=O)N3CCCCC3C)n2)cc1 (stereo not given)	i	i	i	i	nt	i
COc1ccc(C(NC=O)c2cc(OC)c(OC)cc2Br)cc1OC (stereo not given)	nt	i	nt	i	nt	nt
SMILES	Rev-RRE block	Phagocyt inh	hDAT+cocaine	Measles CPE	Cav32 inh	Pyk2 oligo antag
CN=Cc1nc(-c2ccccc2)oc1O	i	nt	i	i	i	i
Cc1ccc(C2Oc3ccccc3C3=C2C(c2cccs2)n2ncnc2N3)cc1 (stereo not given)	i	i	i	i	-4.6	i
OC1(c2cccc(C(F)(F)F)c2)CCN(c2ncnc3c2[nH]c2ccc(F)cc23)CC1	i	i	nt	i	nt	i
O=C(CN1C(=O)CSC1=O)Nc1ccc2c(c1)OCCO2	i	i	i	i	i	i
Cc1ccc(N(CC(=O)NCCSc2nc3ccccc3s2)S(=O)(=O)c2ccccc2)c(C)c1	nt	i	nt	i	nt	nt
O=C(NCc1cc(Br)cc(Br)c1OC(=O)c1ccccc1[N+](=O)[O-])c1ccccc1	nt	i	nt	nt	nt	nt
COc1ccc(/C(C)=N/OCC(=O)N2CC3(C)CC2CC(C)(C)C3)cc1 (stereo not given)	nt	nt	nt	i	nt	i
O=C(CC12CC3CC(CC(C3)C1)C2)NCO	i	i	i	i	i	i
C=CCNC(=O)/C(C#N)=C/c1c(C)nn(-c2ccccc2)c1Cl	nt	i	nt	i	nt	nt
CCOC(=O)/C(C#N)=C/Nc1ccccc1OC	i	i	-8.2	i	i	i
COc1cccc(N2[C@@H](CC(=O)O)c3cc(C(F)(F)F)ccc3S2(=O)=O)c1	nt	nt	i	nt	i	nt
CCOc1ccccc1N1CCN(C(=O)C2c3ccccc3Oc3ccccc32)CC1	i	i	i	i	i	i
Cc1nc(-c2cccc(NC(=O)c3cccs3)c2)cs1	i	nt	3.22	i	i	i
COC(=O)c1cn(C(=O)OC)c2ccccc12	i	i	i	49	i	i
Cc1cc(S(=O)(=O)N2CCN(c3c(C)cccc3C)CC2)ccc1F	i	i	i	i	i	i
Cc1ccc(-n2c(Cc3cccs3)nnc2SCC(=O)Nc2ccc(F)c(F)c2)cc1	i	i	i	i	i	i
O=C(CC(Nc1ccccc1)C(=O)O)c1ccccc1 (stereo not given)	nt	i	2.9	i	i	i
O=C(CSc1nnc(-c2cccnc2)n1-c1ccccc1)NCc1ccc2c(c1)OCO2	i	i	i	i	i	i
Cc1nn(-c2ccccc2)c(Cl)c1C(=O)OC(C)C(=O)NC(=O)NC1CCCCC1 (stereo not given)	i	i	i	i	i	-4.2
CCOC(=O)c1sc(NC(=O)CCCn2nc([N+](=O)[O-])c(Cl)c2C)c(C(=O)OCC)c1C	nt	i	nt	i	nt	nt
Cc1cc(C)[n+](-c2ccc(C(C)C)cc2)c2[nH]c(=O)[nH]c(=O)c12	nt	i	nt	i	nt	nt
CC(C)Oc1ccc(/C=N/NC(=O)C2CCCN2S(=O)(=O)c2ccc(Cl)cc2)cc1 (stereo not given)	i	i	i	i	-4.7	i
Cc1ccc(-n2c(Cc3cccn3C)nnc2SCC(=O)Nc2nnc(C)s2)cc1	i	i	i	i	i	i
CC1CCCCN1C(=O)Cn1nnc(-c2cccnc2)n1 (stereo not given)	38	nt	i	i	i	i
O=C(CC(Nc1ccccc1)c1ccc(F)cc1)c1ccccc1 (stereo not given)	nt	i	nt	i	nt	nt
CCN(Cc1ccccc1)C(c1ccccn1)c1nnnn1C1CCCCC1 (stereo not given)	i	nt	i	i	-4	i
COCCn1c(SCc2ccc(C(=O)OC)o2)nc2cc(Cl)ccc2c1=O	i	i	i	i	-3.9	i
Cc1cc(Cl)c(S(=O)(=O)N2CCN(c3ccc(F)cc3)CC2)cc1OCC(=O)NC1CCCCC1	i	i	i	i	-5.2	i
